{
  "source": "ChEMBL document CHEMBL1125869",
  "about": "“Calcium-independent phosphodiesterase inhibitors as putative antidepressants: [3-(bicycloalkyloxy)-4-methoxyphenyl]-2-imidazolidinones” (J Med Chem, 1991)",
  "key": {"Mus musculus [1]": {"species_on_record": "Mus musculus", "assay": "Minimum effective peroral dose (MED) in mouse forced-swim test", "type": "functional", "conditions": "po, read-out: MED", "method_in_brief": "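Mice dosed orally, with compound in vehicle at 1 mL/100 g. One hour later they were placed in water at 25 °C. After 2 min habituation, immobility was rated ten times at 30-s intervals and expressed as percent of control. At least four half-log-spaced doses were given, with nine mice per dose. MED was the lowest dose giving a statistically significant decrease in immobility.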"}, "Phosphodiesterase 4 [2]": {"target": "T1, Phosphodiesterase 4 (Rattus norvegicus, UniProt P14270+P14646+P14644+P54748)", "assay": "Inhibition of [3H]- rolipram binding to rat cerebral cortex membranes", "type": "cell membranes, Membrane", "method_in_brief": "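Cerebral cortex membranes homogenized in ice-cold 50 mM Tris-HCl pH 8.0 with 1.2 mM MgCl2, spun at 30000g for 20 min at 4 °C, washed once and resuspended at 0.5 mg protein/mL. (±)-[3H]rolipram at 2 nM final, 30 min at 25 °C, triplicates per concentration. Nonspecific binding defined with Ro 20-1724 (10 μM). Filtration, then scintillation counting. IC50 taken from semilog plots over several log concentrations.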"}, "Phosphodiesterase 4 [3]": {"target": "T1, Phosphodiesterase 4", "assay": "Inhibition of calcium-independent Phosphodiesterase 4", "type": "protein assay", "method_in_brief": "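Enzyme taken from the 105000g supernatant of female Sprague-Dawley rat cerebral cortex and separated from the calcium-dependent form on Sephadex G-200. Substrate was 1.0 μM [3H]cAMP in Tris-HCl pH 7.5/MgCl2, run in triplicate for 8 min at 37 °C and stopped by heat. [3H]5'-AMP was separated on boronate affinity gel and counted. IC50 came from semilog plots over three log concentrations in triplicate.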"}, "Mus musculus [4]": {"test_system": "Mus musculus", "assay": "Reversal of reserpine-induced hypothermia in mice by intraperitoneal dose", "type": "functional", "conditions": "ip, read-out: MED", "method_in_brief": "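Individually housed mice at 20 °C received reserpine 2 mg/kg sc 18 h before test. Rectal temperature was measured before and 1 h after dosing with test drug in 5% DMSO/5% Emulphor 620/90% saline. At least four half-log-spaced doses were given, with nine mice per dose. MED was the dose giving a statistically significant temperature increase.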"}},
  "data": [
    {"smiles": "COc1ccc(C2CNC(=O)N2C)cc1OC1CC2C3CCC(C3)C12", "note": "(stereo not given)", "values": [
      {"measurement": "minimal effective dose", "setting": "Mus musculus [1]", "result": "> 32", "unit": "mg/kg"},
      {"measurement": "IC50", "setting": "Phosphodiesterase 4 [2]", "result": 0.1, "unit": "µM"},
      {"measurement": "IC50", "setting": "Phosphodiesterase 4 [3]", "result": 3.1, "unit": "µM"}
    ]},
    {"smiles": "COc1ccc(C2CNC(=O)N2C)cc1OC1CC2CCC1CC2", "note": "(stereo not given)", "values": [
      {"measurement": "IC50", "setting": "Phosphodiesterase 4 [2]", "result": 0.081, "unit": "µM"},
      {"measurement": "minimal effective dose", "setting": "Mus musculus [4]", "result": "> 3200", "unit": "µg/kg"},
      {"measurement": "IC50", "setting": "Phosphodiesterase 4 [3]", "result": 2.5, "unit": "µM"}
    ]},
    {"smiles": "COc1ccc(C2CNC(=O)N2C)cc1OC1CC2C3CCC(C3)C2C1", "note": "(stereo not given)", "values": [
      {"measurement": "minimal effective dose", "setting": "Mus musculus [1]", "result": "> 32", "unit": "mg/kg"},
      {"measurement": "IC50", "setting": "Phosphodiesterase 4 [2]", "result": "> 0.1", "unit": "µM"},
      {"measurement": "minimal effective dose", "setting": "Mus musculus [4]", "result": 3200, "unit": "µg/kg"},
      {"measurement": "IC50", "setting": "Phosphodiesterase 4 [3]", "result": 1.4, "unit": "µM"}
    ]},
    {"smiles": "COc1ccc(C2CNC(=O)N2C)cc1OC1CC2CCC(C2)C1", "note": "(stereo not given)", "values": [
      {"measurement": "minimal effective dose", "setting": "Mus musculus [1]", "result": "> 32", "unit": "mg/kg"},
      {"measurement": "IC50", "setting": "Phosphodiesterase 4 [2]", "result": "> 0.1", "unit": "µM"},
      {"measurement": "minimal effective dose", "setting": "Mus musculus [4]", "result": "> 3200", "unit": "µg/kg"},
      {"measurement": "IC50", "setting": "Phosphodiesterase 4 [3]", "result": 2.4, "unit": "µM"}
    ]},
    {"smiles": "COc1ccc(C2CNC(=O)N2C)cc1O[C@H]1CC2CC1C1CCCC21", "note": "(stereo not given in full)", "values": [
      {"measurement": "minimal effective dose", "setting": "Mus musculus [1]", "result": 32, "unit": "mg/kg"},
      {"measurement": "minimal effective dose", "setting": "Mus musculus [4]", "result": 320, "unit": "µg/kg"}
    ]},
    {"smiles": "COc1ccc(C2CNC(=O)N2C)cc1O[C@H]1CC2CCC1C2", "note": "(stereo not given in full)", "values": [
      {"measurement": "minimal effective dose", "setting": "Mus musculus [1]", "result": "> 32", "unit": "mg/kg"},
      {"measurement": "minimal effective dose", "setting": "Mus musculus [4]", "result": 1000, "unit": "µg/kg"}
    ]},
    {"smiles": "COc1ccc(C2CNC(=O)N2C)cc1O[C@@H]1CC2CCC1C2", "note": "(stereo not given in full)", "values": [
      {"measurement": "minimal effective dose", "setting": "Mus musculus [1]", "result": 1, "unit": "mg/kg"},
      {"measurement": "IC50", "setting": "Phosphodiesterase 4 [2]", "result": 0.0026, "unit": "µM"},
      {"measurement": "minimal effective dose", "setting": "Mus musculus [4]", "result": 0.03, "unit": "µg/kg"},
      {"measurement": "IC50", "setting": "Phosphodiesterase 4 [3]", "result": 0.22, "unit": "µM"}
    ]},
    {"smiles": "COc1ccc(C2CNC(=O)N2C)cc1O[C@@H]1CC2CC1C1CCCC21", "note": "(stereo not given in full)", "values": [
      {"measurement": "minimal effective dose", "setting": "Mus musculus [1]", "result": 10, "unit": "mg/kg"},
      {"measurement": "IC50", "setting": "Phosphodiesterase 4 [2]", "result": 0.01, "unit": "µM"},
      {"measurement": "minimal effective dose", "setting": "Mus musculus [4]", "result": 320, "unit": "µg/kg"},
      {"measurement": "IC50", "setting": "Phosphodiesterase 4 [3]", "result": 0.49, "unit": "µM"}
    ]},
    {"smiles": "COc1ccc(C2CNC(=O)N2C)cc1O[C@@H]1CC2CC1c1ccccc12", "note": "(stereo not given in full)", "values": [
      {"measurement": "minimal effective dose", "setting": "Mus musculus [1]", "result": "> 32", "unit": "mg/kg"},
      {"measurement": "IC50", "setting": "Phosphodiesterase 4 [2]", "result": 0.021, "unit": "µM"},
      {"measurement": "minimal effective dose", "setting": "Mus musculus [4]", "result": 1000, "unit": "µg/kg"},
      {"measurement": "IC50", "setting": "Phosphodiesterase 4 [3]", "result": 0.29, "unit": "µM"}
    ]},
    {"smiles": "COc1ccc(C2CNC(=O)N2C)cc1OC1C2CC3CC(C2)CC1C3", "note": "(stereo not given)", "values": [
      {"measurement": "minimal effective dose", "setting": "Mus musculus [1]", "result": "> 32", "unit": "mg/kg"},
      {"measurement": "IC50", "setting": "Phosphodiesterase 4 [2]", "result": "> 0.1", "unit": "µM"},
      {"measurement": "minimal effective dose", "setting": "Mus musculus [4]", "result": 3200, "unit": "µg/kg"},
      {"measurement": "IC50", "setting": "Phosphodiesterase 4 [3]", "result": 11, "unit": "µM"}
    ]},
    {"smiles": "COc1ccc(C2CNC(=O)N2C)cc1OC1CC2C=CC1C2", "note": "(stereo not given)", "values": [
      {"measurement": "minimal effective dose", "setting": "Mus musculus [1]", "result": 0.1, "unit": "mg/kg"},
      {"measurement": "IC50", "setting": "Phosphodiesterase 4 [2]", "result": 0.0031, "unit": "µM"},
      {"measurement": "minimal effective dose", "setting": "Mus musculus [4]", "result": 100, "unit": "µg/kg"},
      {"measurement": "IC50", "setting": "Phosphodiesterase 4 [3]", "result": 0.13, "unit": "µM"}
    ]},
    {"smiles": "COc1ccc(C2CNC(=O)C2)cc1OC1CCCC1", "note": "(stereo not given) [ROLIPRAM]", "values": [
      {"measurement": "minimal effective dose", "setting": "Mus musculus [1]", "result": 1.8, "unit": "mg/kg"},
      {"measurement": "minimal effective dose", "setting": "Mus musculus [4]", "result": 0.1, "unit": "µg/kg"}
    ]}
  ]
}
